Test [1] concerns Staphylococcus aureus. As to the kind of experiment: Bactericidal activity against Staphylococcus aureus MTCC 96 after 24 hrs. The class given is functional. The following applies: MTCC 96, 24 h.
Test [2] concerns Pseudomonas aeruginosa. As to the kind of experiment: microbe, parasite or virus in culture. Conditions: MTCC 741, 24 h, read-out: DIZ.
Test [3] has as its system Staphylococcus aureus. Briefly: Antibacterial activity against Staphylococcus aureus MTCC 96 assessed as growth inhibition at 4 mg/mL after 24 hrs by agar well diffusion method. The class given is functional. Conditions: MTCC 96, 24 h, read-out: DIZ. In a few lines:
(§1)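 Agar wells 8 mm in diameter. The read-out is the diameter of the growth inhibition zone in mm, including the well, given as the mean of three replicates.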
For orientation: A growth-free zone around the sample is the usual read-out of agar diffusion tests.

In test [4] the test system is Bacillus subtilis. Briefly: Antibacterial activity against Bacillus subtilis MTCC 121 assessed as growth inhibition at 4 mg/mL after 24 hrs by agar well diffusion method. The class given is functional. The following applies: MTCC 121, 24 h, read-out: DIZ. In a few lines: as §1
The subject of test [5] is Bacillus subtilis. As to the kind of experiment: Antibacterial activity against Bacillus subtilis MTCC 121 assessed as growth inhibition after 24 hrs by macrodilution tube method. The following applies: MTCC 121, 24 h. The class given is functional.
Test [6] deals with Bacillus subtilis. Briefly: Bactericidal activity against Bacillus subtilis MTCC 121 after 24 hrs. Conditions: MTCC 121, 24 h. The class given is functional.
Test [7] concerns Saccharomyces cerevisiae. As to the kind of experiment: Antifungal activity against Saccharomyces cerevisiae MTCC 170 assessed as growth inhibition by macrodilution tube method. The class given is functional. In a few lines: (§2)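 The MIC against the yeasts was determined with amphotericin-B as the reference standard drug.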
In another test the test system is Escherichia coli. Briefly: Antibacterial activity against Escherichia coli MTCC 1652 assessed as growth inhibition at 4 mg/mL after 24 hrs by agar well diffusion method. The class given is functional, organism-based. In a few lines:
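Agar well diffusion with 8 mm wells. The inhibition zone diameter is reported in mm, with the well diameter included. Values are means of three replicates.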

The subject of test [8] is Candida albicans. Briefly: Antifungal activity against Candida albicans MTCC 227 assessed as growth inhibition by macrodilution tube method. The class given is functional. In a few lines:
as §2

Test [9] concerns Staphylococcus aureus. As to the kind of experiment: Antibacterial activity against Staphylococcus aureus MTCC 96 assessed as growth inhibition after 24 hrs by macrodilution tube method. The class given is functional. The following applies: MTCC 96, 24 h.
Test [10] deals with Candida albicans. As to the kind of experiment: Antifungal activity against Candida albicans MTCC 227 assessed as growth inhibition at 4 mg/mL after 24 hrs by agar well diffusion method. The class given is functional. The following applies: MTCC 227, 24 h, read-out: DIZ. In a few lines: as §1
In test [11] the test system is Pseudomonas aeruginosa. Conditions: MTCC 741, 4 mg/mL.
Test [12] relates to Saccharomyces cerevisiae. Briefly: Antifungal activity against Saccharomyces cerevisiae MTCC 170 assessed as growth inhibition at 4 mg/mL after 24 hrs by agar well diffusion method. The class given is functional. The following applies: MTCC 170, 24 h, read-out: DIZ. Summed up:
as §1

Broadly, the MBC is the lowest tested concentration that kills the bacteria rather than only halting them. Higher therefore signals less potent killing. Usually MIC stands for the smallest concentration in the dilution series that meets the test's criterion for growth inhibition.

In brackets after ≈: the same amount, converted by molar mass. Activity calls are given as the source filed them.

For the compound `O=C(O)c1cn(C2CC2)c2cc(N3CCNCC3)c(F)cc2c1=O` [CIPROFLOXACIN], the MBC in the test with Staphylococcus aureus [1] and against Bacillus subtilis [6] was 6.25 µg/mL (≈ 18.9 µM) each time. Moreover, the zone of inhibition at 4000 µg/mL was 22 mm with Pseudomonas aeruginosa [2], 26.6 mm with Staphylococcus aureus [3] and 24 mm with Bacillus subtilis [4]. For the same compound, the MIC in the test on Bacillus subtilis [5] was determined as 6.25 µg/mL (≈ 18.9 µM).
For the compound `CC1(C)CC(=O)C2=C(C1)OC(N)=C(C#N)C21C(=O)N(Cc2cn(-c3ccc([N+](=O)[O-])cc3)nn2)c2ccccc21` (stereo unspecified), the MIC in the test with Saccharomyces cerevisiae [7] came to 256 µg/mL (≈ 476 µM); in the test on Candida albicans [8], 256 µg/mL (≈ 476 µM); in the test on Staphylococcus aureus [9], 128 µg/mL (≈ 238 µM); with Bacillus subtilis [5] it was 128 µg/mL (≈ 238 µM). The “diameter of the inhibition zone (DIZ)” value in the test on Escherichia coli was “inactive”. The figures for the MBC in the test with Staphylococcus aureus [1] and in the test with Bacillus subtilis [6] were 128 µg/mL (≈ 238 µM) and 256 µg/mL (≈ 476 µM), respectively. Further, the zone of inhibition at 4000 µg/mL was 16.6 mm with Staphylococcus aureus [3], 17.3 mm with Bacillus subtilis [4], 14.3 mm in the test with Candida albicans [10] and 15.3 mm with Saccharomyces cerevisiae [12]. Further, the DIZ entry in the test with Pseudomonas aeruginosa [11] was “inactive”.
On to `CC1(C)CC(=O)C2=C(C1)OC(N)=C(C#N)C21C(=O)N(Cc2cn(-c3ccc(Br)cc3)nn2)c2ccccc21` (stereo unspecified), for which the MIC came out at 128 µg/mL (≈ 224 µM) in the test on Saccharomyces cerevisiae [7], 512 µg/mL (≈ 896 µM) in the test with Candida albicans [8], 32 µg/mL (≈ 56 µM) with Staphylococcus aureus [9] and 16 µg/mL (≈ 28 µM) with Bacillus subtilis [5]. In addition, in the test on Escherichia coli, the “diameter of the inhibition zone (DIZ)” value was “inactive”. For the same compound, the results for the MBC in the test with Staphylococcus aureus [1] and against Bacillus subtilis [6] were 128 µg/mL (≈ 224 µM) and 64 µg/mL (≈ 112 µM), respectively. Besides, the zone of inhibition at 4000 µg/mL in the test with Staphylococcus aureus [3] came to 19.3 mm; with Bacillus subtilis [4], 22.2 mm; with Candida albicans [10], 13.3 mm; in the test on Saccharomyces cerevisiae [12] it was 14.6 mm. In the test on Pseudomonas aeruginosa [11], the DIZ entry was “inactive”.
`Cn1c2c(c(=O)n(C)c1=O)C1(C(=O)N(Cc3cn(-c4ccc(Br)cc4)nn3)c3ccccc31)C(C#N)=C(N)O2` (stereo unspecified): the MIC with Saccharomyces cerevisiae [7] was determined as 128 µg/mL (≈ 218 µM); in the test on Candida albicans [8], 256 µg/mL (≈ 436 µM); in the test on Staphylococcus aureus [9], 32 µg/mL (≈ 54.5 µM); with Bacillus subtilis [5], 16 µg/mL (≈ 27.2 µM). In addition, the “diameter of the inhibition zone (DIZ)” value with Escherichia coli is “inactive”. In addition, the MBC with Staphylococcus aureus [1] and against Bacillus subtilis [6] was 64 µg/mL (≈ 109 µM) in each case. Further, the zone of inhibition at 4000 µg/mL came to 20.6 mm with Staphylococcus aureus [3], 22.3 mm in the test on Bacillus subtilis [4], 13.3 mm in the test on Candida albicans [10] and 15.3 mm with Saccharomyces cerevisiae [12]. Besides, the DIZ result in the test with Pseudomonas aeruginosa [11] was “inactive”.
On to `COc1ccc(-n2cc(CN3C(=O)C4(C(C#N)=C(N)OC5=C4C(=O)CC(C)(C)C5)c4ccccc43)nn2)cc1` (stereo unspecified), for which the MIC amounted to 64 µg/mL (≈ 122 µM) with Saccharomyces cerevisiae [7], 128 µg/mL (≈ 245 µM) in the test on Candida albicans [8], 128 µg/mL (≈ 245 µM) in the test on Staphylococcus aureus [9] and 128 µg/mL (≈ 245 µM) with Bacillus subtilis [5]. Besides, the “diameter of the inhibition zone (DIZ)” value in the test on Escherichia coli is “inactive”. In addition, the MBC with Staphylococcus aureus [1] and in the test on Bacillus subtilis [6] was 256 µg/mL (≈ 490 µM) throughout. Moreover, the zone of inhibition at 4000 µg/mL in the test on Staphylococcus aureus [3] was 15.6 mm; with Bacillus subtilis [4], 17.3 mm; in the test with Candida albicans [10], 16.6 mm; in the test on Saccharomyces cerevisiae [12] it was 15.6 mm. The DIZ entry with Pseudomonas aeruginosa [11] is “inactive”.
For `Cc1ccc(-n2cc(CN3C(=O)C4(C(C#N)=C(N)OC5=C4C(=O)CC(C)(C)C5)c4ccccc43)nn2)cc1` (stereo unspecified), the MIC was 256 µg/mL (≈ 505 µM) in the test on Saccharomyces cerevisiae [7], 512 µg/mL (≈ 1010 µM) with Candida albicans [8], 128 µg/mL (≈ 253 µM) in the test on Staphylococcus aureus [9] and 32 µg/mL (≈ 63.2 µM) in the test on Bacillus subtilis [5]. Further, the “diameter of the inhibition zone (DIZ)” value with Escherichia coli was “inactive”. Also, the MBC in the test with Staphylococcus aureus [1] and with Bacillus subtilis [6] was 256 µg/mL (≈ 505 µM) each time. In addition, the zone of inhibition at 4000 µg/mL turned out to be 14.3 mm with Staphylococcus aureus [3], 15.6 mm in the test on Bacillus subtilis [4], 12.6 mm with Candida albicans [10] and 14 mm with Saccharomyces cerevisiae [12]. Also, the DIZ entry in the test with Pseudomonas aeruginosa [11] is “inactive”.

For the origin of these results see ChEMBL document CHEMBL3232914, “Ultrasound promoted one pot synthesis of novel fluorescent triazolyl spirocyclic oxindoles using DBU based task specific ionic liquids and their antimicrobial activity” (2014).
